ChEMBL document CHEMBL4312019, “Design, synthesis, and evaluation of compounds capable of reducing Pseudomonas aeruginosa virulence” (Eur J Med Chem, 2020)
pIC50: −log10 of the molar value. The source made the active and inactive calls. No cut-off for these calls is given here.

What was measured:
Pseudomonas aeruginosa [1] = experiment: Inhibition of biofilm formation in Pseudomonas aeruginosa PA14 at 10 uM incubated for 10 hrs by crystal violet staining based microtiter plate method; type: functional, organism-based
Method in brief: (§1)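 PAO1 or PA14 grown at 37 °C with 10 µM compound or vehicle. Expressed as percent biofilm biomass versus vehicle-treated control; mean ± SEM.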

Pseudomonas aeruginosa [2] = experiment: Inhibition of biofilm formation in Pseudomonas aeruginosa PAO1 at 10 uM incubated for 10 hrs by crystal violet staining based microtiter plate method; type: functional, organism-based; method in brief: as §1
[3] = target: T1, Transcriptional regulator MvfR (Pseudomonas aeruginosa PA14) (UniProt A0A072ZLE6); experiment: Inhibition of Pseudomonas aeruginosa PAO1 PqsR assessed as reduction in pyocyanin production level at 10 uM measured after 10 mins by spectrometry based analysis
T1 sequence (whole entry): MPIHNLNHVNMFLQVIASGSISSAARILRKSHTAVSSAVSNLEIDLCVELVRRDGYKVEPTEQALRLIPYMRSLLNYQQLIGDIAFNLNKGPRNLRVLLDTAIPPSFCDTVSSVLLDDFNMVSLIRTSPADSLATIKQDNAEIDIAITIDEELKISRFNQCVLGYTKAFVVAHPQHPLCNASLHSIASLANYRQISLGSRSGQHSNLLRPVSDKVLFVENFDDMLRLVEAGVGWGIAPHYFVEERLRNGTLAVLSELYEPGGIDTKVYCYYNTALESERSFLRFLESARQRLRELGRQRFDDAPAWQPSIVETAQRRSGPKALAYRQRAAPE
Method in brief: (§2)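 PAO1 cultured with or without 10 µM compound. Pyocyanin quantified by a spectrometry-based method and expressed as percent of vehicle-treated control. Mean ± SEM of at least 32 replicates.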

[4] = target: Voltage-gated inwardly rectifying potassium channel KCNH2 (Homo sapiens, UniProt Q12809); experiment: Inhibition of human ERG
Pseudomonas aeruginosa [5] = experiment: Inhibition of pyocyanin production in Pseudomonas aeruginosa at 100 uM relative to control; type: functional
Pseudomonas aeruginosa [6] = experiment: Inhibition of pyocyanin production in Pseudomonas aeruginosa at 1 uM relative to control; type: functional
Pseudomonas aeruginosa [7] = experiment: Inhibition of biofilm formation in Pseudomonas aeruginosa PA14 at 10 uM incubated for 10 hrs by crystal violet staining based microtiter plate method relative to control; type: functional; conditions: PA14, 10 h; method in brief: as §1
Pseudomonas aeruginosa [8] = experiment: Inhibition of biofilm formation in Pseudomonas aeruginosa PAO1 at 10 uM incubated for 10 hrs by crystal violet staining based microtiter plate method relative to control; type: functional; conditions: PAO1, 10 h; method in brief: as §1
[9] = target: T1, Transcriptional regulator MvfR (Pseudomonas aeruginosa PA14); experiment: Inhibition of Pseudomonas aeruginosa PA14 PqsR transfected with pAW1-GFP at 10 uM measured after 12 hrs by fluorescence based microtiter plate reader method
Method in brief: (§3)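 GFP reporter strains (PqsR: PA14 pAW1::GFP; LasR: PAO1 lasB::GFP) grown 12 h in LB broth with 5% BSA, with or without 10 µM compound.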

[10] = target: Transcriptional activator protein LasR (Pseudomonas aeruginosa (strain ATCC 15692 / PAO1 / 1C / PRS 101 / LMG12228)) (UniProt P25084); experiment: Inhibition of Pseudomonas aeruginosa PAO1 LasR transfected with lasB-GFP at 10 uM measured after 12 hrs by fluorescence based microtiter plate reader method; method in brief: as §3
[11] = target: T1, Transcriptional regulator MvfR (Pseudomonas aeruginosa PA14); experiment: Inhibition of Pseudomonas aeruginosa PAO1 PqsR assessed as increase in pyocyanin production level at 10 uM measured after 10 mins by spectrometry based analysis relative to control; method in brief: as §2
[12] = Inhibition of quorum sensing system in Pseudomonas aeruginosa assessed as reduction of rhamnolipids level at 10 uM measured after 24 hrs by methylene-blue based assay relative to control
Method in brief: (§4)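 P. aeruginosa grown 24 h with or without 10 µM compound. Rhamnolipids quantified by methylene-blue assay against a six-point standard curve of commercial rhamnolipids.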

[13] = target: T1, Transcriptional regulator MvfR (Pseudomonas aeruginosa PA14); experiment: Inhibition of Pseudomonas aeruginosa PqsR at 5 uM relative to control
Pseudomonas aeruginosa [14] = experiment: Inhibition of biofilm formation in Pseudomonas aeruginosa at 50 uM relative to control; type: functional
Pseudomonas aeruginosa [15] = experiment: Inhibition of pyocyanin production in Pseudomonas aeruginosa at 50 uM relative to control; type: functional
Pseudomonas aeruginosa [16] = experiment: Inhibition of pyoverdin production in Pseudomonas aeruginosa at 10 uM relative to control; type: functional
[17] = Inhibition of quorum sensing system in Pseudomonas aeruginosa assessed as reduction of rhamnolipids level at 10 uM measured after 24 hrs by methylene-blue based assay; method in brief: as §4

Sequence of Voltage-gated inwardly rectifying potassium channel KCNH2 (Q12809 whole entry): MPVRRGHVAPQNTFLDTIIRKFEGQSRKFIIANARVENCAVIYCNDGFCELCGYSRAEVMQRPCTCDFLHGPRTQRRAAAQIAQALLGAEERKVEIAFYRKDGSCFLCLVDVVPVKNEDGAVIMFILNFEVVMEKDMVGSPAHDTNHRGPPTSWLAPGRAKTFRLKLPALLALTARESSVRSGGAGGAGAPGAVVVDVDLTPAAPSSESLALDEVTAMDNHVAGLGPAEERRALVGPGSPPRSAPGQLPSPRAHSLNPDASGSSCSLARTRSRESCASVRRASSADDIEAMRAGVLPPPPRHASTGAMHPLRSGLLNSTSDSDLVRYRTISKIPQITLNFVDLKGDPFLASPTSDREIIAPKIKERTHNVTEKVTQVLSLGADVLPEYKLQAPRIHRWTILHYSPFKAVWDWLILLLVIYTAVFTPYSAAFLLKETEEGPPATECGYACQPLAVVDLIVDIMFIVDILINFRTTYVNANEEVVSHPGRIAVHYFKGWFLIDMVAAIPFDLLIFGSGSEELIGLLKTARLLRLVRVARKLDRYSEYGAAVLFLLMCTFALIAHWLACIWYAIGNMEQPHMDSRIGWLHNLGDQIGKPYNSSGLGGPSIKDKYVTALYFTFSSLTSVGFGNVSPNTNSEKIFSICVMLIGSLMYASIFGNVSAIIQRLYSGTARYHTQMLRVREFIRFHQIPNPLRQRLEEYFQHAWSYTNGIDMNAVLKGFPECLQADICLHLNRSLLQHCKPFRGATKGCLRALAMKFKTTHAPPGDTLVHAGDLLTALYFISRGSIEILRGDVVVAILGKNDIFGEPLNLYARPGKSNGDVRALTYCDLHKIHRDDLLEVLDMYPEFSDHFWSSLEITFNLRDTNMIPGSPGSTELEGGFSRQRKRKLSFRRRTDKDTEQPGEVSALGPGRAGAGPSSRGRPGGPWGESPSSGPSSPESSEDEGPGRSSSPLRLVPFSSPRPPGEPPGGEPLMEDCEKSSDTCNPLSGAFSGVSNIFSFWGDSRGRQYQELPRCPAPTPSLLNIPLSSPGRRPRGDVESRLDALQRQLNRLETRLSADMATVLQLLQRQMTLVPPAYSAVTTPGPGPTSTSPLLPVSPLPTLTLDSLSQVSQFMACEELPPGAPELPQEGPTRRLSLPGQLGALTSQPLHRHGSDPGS
Sequence of Transcriptional activator protein LasR (Pseudomonas aeruginosa (strain ATCC 15692 / PAO1 / 1C / PRS 101 / LMG12228)) (P25084 whole entry): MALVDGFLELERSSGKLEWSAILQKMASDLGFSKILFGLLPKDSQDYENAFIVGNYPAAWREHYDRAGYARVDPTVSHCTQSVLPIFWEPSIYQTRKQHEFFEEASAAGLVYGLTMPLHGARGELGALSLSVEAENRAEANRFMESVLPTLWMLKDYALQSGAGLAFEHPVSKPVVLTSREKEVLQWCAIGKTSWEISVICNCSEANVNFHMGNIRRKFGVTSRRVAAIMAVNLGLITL

| SMILES | pIC50 [4] | inhibition at 10 µM (Pseudomonas aeruginosa [7]) [%] | inhibition at 10 µM (Pseudomonas aeruginosa [8]) [%] | other results |
| --- | --- | --- | --- | --- |
| CCCCOc1cc(Cl)c(/N=N/c2c(O)ccc3ccccc23)c(OCCCC)c1 | 6.40 | – | – | inhibition (Pseudomonas aeruginosa [1]): inactive; inhibition (Pseudomonas aeruginosa [2]): inactive; inhibition [3]: inactive |
| CCCCCCCCCNC(=O)CC(=O)c1ccccc1 | – | – | – | inhibition at 100 µM (Pseudomonas aeruginosa [5]): 90% |
| O=C(CSc1nc2cc([N+](=O)[O-])ccc2[nH]1)Nc1ccc(Oc2ccccc2)cc1 | 5.08 | – | – | inhibition at 1 µM (Pseudomonas aeruginosa [6]): 95% |
| Cc1ccc(N(C)C(=O)c2ccc3c(c2)CC(c2ccc(Cl)cc2)OC3=O)cc1C (stereo not drawn) | 5.53 | 40 to 60 | 40 to 60 | – |
| O=C(CCCS(=O)(=O)c1ccccc1)Nc1nc(=O)[nH]cc1F | 4.39 | 40 to 60 | 40 to 60 | inhibition [9]: inactive; inhibition [10]: inactive; inhibition [11]: 20 to 90% |
| O=C(CCNC(=O)c1cccc([N+](=O)[O-])c1)NC1CCOC1=O (stereo not drawn) | 3.04 | 40 to 60 | 40 to 60 | inhibition [12]: 30 to 50% |
| O=C(CCNC(=O)c1cccc([N+](=O)[O-])c1)Nc1nc(=O)[nH]cc1F | 3.45 | 40 to 60 | 40 to 60 | inhibition [9]: Active; inhibition [10]: inactive; inhibition [11]: 20 to 90% |
| CCCCOc1ccc(Cl)c(OCCCC)c1/N=N/c1c(O)ccc2ccccc12 | 6.42 | – | – | inhibition (Pseudomonas aeruginosa [1]): inactive; inhibition (Pseudomonas aeruginosa [2]): inactive; inhibition [3]: inactive |
| CCCCCCCc1[nH]c2ccc([N+](=O)[O-])cc2c(=O)c1CO | – | 40 to 60 | 40 to 60 | inhibition [13]: 100% |
| O=C(Cc1ccc(Br)cc1)N[C@H]1CCOC1=O | – | – | – | inhibition at 50 µM (Pseudomonas aeruginosa [14]): 40%; inhibition at 50 µM (Pseudomonas aeruginosa [15]): 10 to 30% |
| O=C1C=C(Br)/C(=C/Br)O1 | – | – | – | inhibition at 10 µM (Pseudomonas aeruginosa [16]): > 90% |
| O=C(CCCS(=O)(=O)c1ccccc1)NC1CCOC1=O (stereo not drawn) | 3.96 | 40 to 60 | 40 to 60 | inhibition [12]: 30 to 50% |
| CCCCOc1cc(Cl)cc(OCCCC)c1/N=N/c1c(O)ccc2ccccc12 | – | – | – | inhibition (Pseudomonas aeruginosa [1]): inactive; inhibition (Pseudomonas aeruginosa [2]): inactive; inhibition [3]: inactive |
| O=C(CCCS(=O)(=O)c1ccccc1)Nc1cc[nH]c(=O)n1 | 4.17 | 40 to 60 | 40 to 60 | inhibition [11]: 20 to 90% |
| Cc1ccc(NC(=O)c2ccc3c(c2)CC(c2ccc(Cl)cc2)OC3=O)cc1C (stereo not drawn) | 5.17 | 40 to 60 | 40 to 60 | – |
| O=C(c1cn(CCCNCc2ccc(Oc3ccc(Cl)cc3)cc2)nn1)N1CCOCC1 | 6.17 | 40 to 60 | 40 to 60 | inhibition [17]: inactive |
| O=C(CCCC(=O)c1cccc([N+](=O)[O-])c1)NC1CCCC1 | 4.69 | 40 to 60 | 40 to 60 | inhibition [12]: 30 to 50% |
